Most compounds without a hit are left out; they make up all but 4.1% or so of the library.
UPR CHOP act: activators of apoptotic arm of unfolded protein response (CHOP). CHO-CHOP luciferase reporter, UPR activation, luminescence; percent of tunicamycin response over DMSO baseline. activation, % at 10 µM. actives 0.34% (n = 330,000). AID 449763;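 active = at 10 µM dose, activation of 40% or more, normalized to positive control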;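 also: 100% = tunicamycin at 10 µg/mL and 0% = DMSO alone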
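Dosing – one dose, 10 µM in 0.5% DMSO · System – CHO-CHOP cells, stable luciferase reporter of PERK-eIF2a-CHOP signalling · Input – 500 cells/well · Control set – tunicamycin 10 µg/mL final as positive, DMSO-only wells as negative · Timing – 6 h compound treatment, 37 °C · Measure – % activation vs tunicamycin · Technique – luminescence read with Steady-Glo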
Mdm2-MdmX inh: inhibitors of human Mdm2/MdmX interaction. O15151+Q00987. SaOS-2 split-luciferase Mdm2/MdmX complementation, luminescence. AID 485346. inhibition, % at 8 µM. actives 3% (n = 330,000);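 active = inhibition of at least 50% at 8 µM in the primary screen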
UBC13 inh: inhibitors of human UBC13 polyubiquitin chain formation; P61088; TR-FRET; inhibition, % at 20 µM; actives 0.47% (n = 330,000); in the data active = inhibition above about 45%, passing the limit was not always enough
Apaf1 inhib: blocks human Apaf-1 apoptosome activity; actives 0.71% (n = 330,000); AID 489030; inhibition, % at 20 µM; reconstituted apoptosome caspase-3 activity, DEVD-Rh110 fluorescence; O14727; active = inhibition of at least 40% at 20 µM;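 also: plate controls were DMSO wells for no effect and DEVD-CHO caspase inhibitor wells for full effect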
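System – cell-free apoptosome with Apaf-1, procaspase-3 and caspase-9 · Buffer or medium – pH 7.5 Hepes buffer with CHAPS, BSA, DTT · Also added – cytochrome c with DEVD-Rh110 · Times – 30 min compound preincubation, 50 min activation, room temperature · Technique – Rh110 fluorescence intensity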
UPR XBP1 act: activators of adaptive arm of unfolded protein response (XBP1); CHO-XBP1 luciferase reporter, IRE1-XBP1 UPR activation, luminescence; percent of tunicamycin response, DMSO as zero; activation, % at 20 µM; actives 0.33% (n = 330,000); AID 463104;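 active = versus positive control, 20 µM dose yields 30% or more activation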;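 also: 100% = tunicamycin at 10 µg/mL and 0% = DMSO only wells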
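Test system: CHO-XBP1 luciferase reporter cells | Buffer or medium: Serum-containing F12 medium, 10% FBS | Schedule: 6 h compound exposure at 37 °C, 5% CO2 | Detection: Steady-Glo luciferase glow luminescence, 10 min after reagent addition | Read-out basis: Activation, % of tunicamycin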
Mdm2-MdmX conf: human Mdm2/MdmX binding inhibition, confirmed. shares compounds with Mdm2-MdmX inh. luminescent assay. inhibition, % at 8 µM. actives 55% (n = 10,000); in the data active = inhibition above about 40%
Full FLuc ctr: full-length luciferase inhibition in Mdm2/MdmX counter-screen; shares compounds with Mdm2-MdmX inh; SaOS-2 full-length luciferase counterscreen, luminescence; inhibition, % at 8 µM; actives 77% (n = 6,200);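 active = mean inhibition at 8 µM reaching about 37%, which flags the compound as non-specific, limit read from the data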;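 also: p53-null SaOS-2 cells with luciferase driven by a doxycycline-inducible promoter; compound on cells about two nights before reading with doxycycline added after day one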
* marks the source's active call; other numbers are inactive results.

How did COCC1CCN(Cc2cn(-c3ccccc3F)nc2-c2cc(C)sc2C)CC1 do in these assays?
UPR CHOP act: -0.4; Mdm2-MdmX inh: -14.5; UBC13 inh: 9.8; Apaf1 inhib: -9.4; UPR XBP1 act: -4.6

How did Cc1nc(N2CCN(C(=O)c3ccco3)CC2)c2c3c(sc2n1)CC(C)CC3 (configuration not stated) do in these assays?
UPR CHOP act: -0.1; Mdm2-MdmX inh: 22.8; UBC13 inh: 11.2; Apaf1 inhib: 11.4; UPR XBP1 act: -4.6

How did Cc1ccc(S(=O)(=O)N[C@@H](Cc2ccccc2)C(=O)CCl)cc1 do in these assays?
UPR CHOP act: 7.5; Mdm2-MdmX inh: 79.9*; UBC13 inh: 12.7; Apaf1 inhib: -0.5; UPR XBP1 act: -4.7; Mdm2-MdmX conf: 34.6; Full FLuc ctr: 62.8*

How did Fc1ccc(C2=Nn3c(nnc3-c3n[nH]c4c3CCC4)SC2)cc1 do in these assays?
UPR CHOP act: 1.8; Mdm2-MdmX inh: 76.1*; UBC13 inh: 1.8; Apaf1 inhib: 3.0; UPR XBP1 act: 4.3; Mdm2-MdmX conf: 43.9*; Full FLuc ctr: 81.8*

Results for Cc1ccc(OCCCCNC2CCCC(C)C2C)c(C)c1 (configuration not stated) ?
UPR CHOP act: 1.7; Mdm2-MdmX inh: 55.9*; UBC13 inh: 23.5; Apaf1 inhib: 0.7; UPR XBP1 act: -0.3; Mdm2-MdmX conf: 38.4

Results for O=C(COC(=O)/C=C/c1ccc(Cl)cc1Cl)NCC1CCCO1 (configuration not stated) ?
UPR CHOP act: -0.5; Mdm2-MdmX inh: 18.9; UBC13 inh: -5.9; Apaf1 inhib: 17.1; UPR XBP1 act: -0.4

Results for Cc1oc(-c2ccccc2F)nc1CS(=O)(=O)CC(=O)NCCN(C)C1CCCCC1 ?
UPR CHOP act: -1.0; Mdm2-MdmX inh: 3.5; UBC13 inh: 13.9; Apaf1 inhib: 3.4; UPR XBP1 act: -1.6

Results for Cc1ccc(-n2ncc3c(SCc4ccccn4)ncnc32)c(C)c1 ?
UPR CHOP act: 4.6; Mdm2-MdmX inh: 84.2*; UBC13 inh: -5.0; Apaf1 inhib: 5.5; UPR XBP1 act: -0.3; Mdm2-MdmX conf: 77.8*; Full FLuc ctr: 27.6

What do the screens show for `CCOc1ccc(C=O)cc1CN1CCCCC1`?
UPR CHOP act: -2.4; Mdm2-MdmX inh: -2.1; UBC13 inh: -9.1; Apaf1 inhib: 0.6; UPR XBP1 act: -1.5

Results for COc1ccccc1C(NC(C)=O)c1cc(Cl)c2cccnc2c1O (configuration not stated) ?
UPR CHOP act: 11.5; Mdm2-MdmX inh: 66.8*; UBC13 inh: -13.9; Apaf1 inhib: -1.8; UPR XBP1 act: 3.5; Mdm2-MdmX conf: 60.6*; Full FLuc ctr: 31.2

How did COc1cc(N)c(Cl)cc1C(=O)OCC(=O)N1CCCCCC1 do in these assays?
UPR CHOP act: -0.7; Mdm2-MdmX inh: -14.3; UBC13 inh: 6.0; Apaf1 inhib: -5.7; UPR XBP1 act: -1.9

How did Nc1nnc(CSCc2cccc(Br)c2)s1 do in these assays?
UPR CHOP act: 2.9; Mdm2-MdmX inh: 7.3; UBC13 inh: 17.2; Apaf1 inhib: 6.7; UPR XBP1 act: 1.2

How did Cc1cc(C)c2nc(Nc3nc(-c4ccccc4)cc(=O)[nH]3)nc(C)c2c1 do in these assays?
UPR CHOP act: 25.6; Mdm2-MdmX inh: 71.5*; UBC13 inh: -14.1; Apaf1 inhib: 3.2; UPR XBP1 act: 27.2; Mdm2-MdmX conf: 23.2

What do the screens show for `O=S(=O)(Nc1nc2ccccc2nc1Nc1cccc(S(=O)(=O)N2CCCCC2)c1)c1ccccc1`?
UPR CHOP act: 4.8; Mdm2-MdmX inh: 81.5*; UBC13 inh: -3.1; Apaf1 inhib: 33.5; UPR XBP1 act: -0.8; Mdm2-MdmX conf: 78.7*; Full FLuc ctr: 42.7*

Compound activity from PubChem BioAssay.
